Source: ChEMBL document CHEMBL5649170, “Sustained microglial depletion with CSF1R inhibitor impairs parenchymal plaque development in an Alzheimer's disease model” (Nat Commun, 2019)
Activity calls are given as the source filed them. No cut-off for these calls is given here.

Tests used:
[1] = target: T1, Macrophage colony-stimulating factor 1 receptor (Mus musculus) (UniProt P09581); assay: In vivo inhibition of CSF1R in 5XFAD mouse assessed as appearance of CAA in […] cortex at 600 ppm administered as rodent chow starting from 1.5 months and measured after 5 months by immunolabeling based confocal microscopic analysis; conditions: route po, time 3.5 months
T1 sequence (whole entry): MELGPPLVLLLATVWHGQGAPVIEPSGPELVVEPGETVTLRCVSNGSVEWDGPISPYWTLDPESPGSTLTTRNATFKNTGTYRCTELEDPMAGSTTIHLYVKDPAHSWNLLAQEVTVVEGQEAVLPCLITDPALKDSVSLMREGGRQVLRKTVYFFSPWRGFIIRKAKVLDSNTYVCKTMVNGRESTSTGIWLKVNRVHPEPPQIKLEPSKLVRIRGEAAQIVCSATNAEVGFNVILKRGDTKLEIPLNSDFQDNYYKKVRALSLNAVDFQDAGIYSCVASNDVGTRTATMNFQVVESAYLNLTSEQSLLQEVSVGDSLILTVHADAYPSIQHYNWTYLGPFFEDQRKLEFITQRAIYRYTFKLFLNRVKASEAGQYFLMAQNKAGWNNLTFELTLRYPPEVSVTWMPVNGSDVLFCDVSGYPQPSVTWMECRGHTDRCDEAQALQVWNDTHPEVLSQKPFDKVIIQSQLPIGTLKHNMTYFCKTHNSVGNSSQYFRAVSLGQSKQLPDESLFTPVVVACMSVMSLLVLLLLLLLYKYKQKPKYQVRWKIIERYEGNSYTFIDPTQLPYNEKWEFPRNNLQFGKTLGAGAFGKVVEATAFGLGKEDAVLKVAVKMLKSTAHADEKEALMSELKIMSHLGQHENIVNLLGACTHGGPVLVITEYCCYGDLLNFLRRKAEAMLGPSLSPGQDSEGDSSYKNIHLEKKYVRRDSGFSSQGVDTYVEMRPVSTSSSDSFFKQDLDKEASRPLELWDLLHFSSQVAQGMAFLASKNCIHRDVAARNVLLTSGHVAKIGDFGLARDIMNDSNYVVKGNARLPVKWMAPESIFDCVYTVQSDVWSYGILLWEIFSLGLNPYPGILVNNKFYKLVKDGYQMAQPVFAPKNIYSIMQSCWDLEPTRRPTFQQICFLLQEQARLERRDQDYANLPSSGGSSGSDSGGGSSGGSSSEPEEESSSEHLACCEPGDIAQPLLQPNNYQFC

[2] = Drug concentration in 5XFAD mouse brain at 600 ppm administered as rodent chow starting from 1.5 months and measured after 5 months; type: ADME, tissue-based; conditions: route po, time 3.5 months, read-out: Ct
How it was run: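 WT or 5xFAD mice were fed PLX3397 in AIN-76A chow at 600 ppm or 75 ppm from 1.5 to 5 months of age. Terminal brain and plasma drug concentrations were determined at study end.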

[3] = system: Mus musculus; assay: Antialzheimer activity in 5XFAD mouse assessed as amyloidbeta42 level in detergent insoluble thalamus fraction measured per microgram protein at 1200 ppm administered as rodent chow starting from 1.5 months and measured after 7 months by ELISA (reference value: 905.886 to 11631931 pg); type: functional; conditions: route po, time 5.5 months, 4015 h
[4] = Half-life in dog at 1.00 mg/kg, iv administered as single dose; type: ADME, organism-based, Canis lupus familiaris; conditions: in vivo
[5] = system: Mus musculus; assay: Antialzheimer activity in 5XFAD mouse assessed as number of plaques in subiculum at 1200 ppm administered as rodent chow starting from 1.5 months and measured after 7 months by immunolabeling based confocal microscopic analysis (reference value: 139 to 212); type: functional; conditions: route po, time 5.5 months, 4015 h
[6] = system: Mus musculus; assay: Antialzheimer activity in 5XFAD mouse assessed as time spent in perimeter zone at 1200 ppm administered as rodent chow for 10 to 24 weeks by Open field test (reference value: 169.1 to 285.1 sec); type: functional; conditions: route po, time 10-24 weeks
[7] = target: Calcium/calmodulin-dependent protein kinase type 1 (Homo sapiens, UniProt Q14012); assay: Inhibition of CAMK1 (unknown origin)
Chain of Calcium/calmodulin-dependent protein kinase type 1 (Q14012 whole entry): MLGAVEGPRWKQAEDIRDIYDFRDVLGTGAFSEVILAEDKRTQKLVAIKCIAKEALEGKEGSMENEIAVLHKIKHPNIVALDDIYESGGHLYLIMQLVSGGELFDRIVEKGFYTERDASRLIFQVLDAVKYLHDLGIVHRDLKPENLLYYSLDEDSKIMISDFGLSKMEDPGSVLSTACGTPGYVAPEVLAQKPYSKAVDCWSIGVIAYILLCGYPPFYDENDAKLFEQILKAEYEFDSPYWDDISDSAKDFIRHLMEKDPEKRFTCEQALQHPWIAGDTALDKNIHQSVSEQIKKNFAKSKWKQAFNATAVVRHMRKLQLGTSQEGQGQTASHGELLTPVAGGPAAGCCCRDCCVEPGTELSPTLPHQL

[8] = target: CDK9/cyclin T1 (Homo sapiens, UniProt P50750); assay: Inhibition of CDK9/CyclinT1 (unknown origin); type: protein-complex assay
[9] = Effect on Cx3cr1 gene expression in wild type mouse cortex at 1200 ppm administered as rodent chow starting from 1.5 months and measured after 7 months by RNA-Seq analysis (reference value: 9.334 to 12.119); type: functional; conditions: route po, time 5.5 months, 4015 h
[10] = Effect on Siglech gene expression in wild type mouse hippocampus at 1200 ppm administered as rodent chow starting from 1.5 months and measured after 7 months by RNA-Seq analysis (reference value: 3.309 to 4.234 RPKM); type: functional; conditions: route po, time 5.5 months, 4015 h
[11] = target: AMP-activated protein kinase (AMPK) alpha-1/beta-1/gamma-1 (Homo sapiens, UniProt P54619+Q13131+Q9Y478); assay: Inhibition of AMPK_A1/B1/G1 (unknown origin); type: protein-complex assay
[12] = system: Mus musculus; assay: Effect on APP processing pathway in 5XFAD mouse assessed as C99 protein signal intensity in cortex at 1200 ppm administered as rodent starting from 1.5 months and measured after 7 months (reference value: 49.412 to 179.884 %); type: functional; conditions: route po, time 5.5 months, 4015 h
[13] = target: Glycogen synthase kinase-3 alpha (Homo sapiens, UniProt P49840); assay: Inhibition of GSK3A (unknown origin)
[14] = Volume of distribution at steady state in monkey at 1.35 mg/kg, iv administered as single dose; type: ADME, organism-based, Macaca mulatta; conditions: rhesus monkey, in vivo, read-out: Vdss
[15] = target: Platelet-derived growth factor receptor alpha (Homo sapiens, UniProt P16234); assay: Inhibition of PDGFRA (unknown origin)
Chain of Platelet-derived growth factor receptor alpha (P16234 whole entry): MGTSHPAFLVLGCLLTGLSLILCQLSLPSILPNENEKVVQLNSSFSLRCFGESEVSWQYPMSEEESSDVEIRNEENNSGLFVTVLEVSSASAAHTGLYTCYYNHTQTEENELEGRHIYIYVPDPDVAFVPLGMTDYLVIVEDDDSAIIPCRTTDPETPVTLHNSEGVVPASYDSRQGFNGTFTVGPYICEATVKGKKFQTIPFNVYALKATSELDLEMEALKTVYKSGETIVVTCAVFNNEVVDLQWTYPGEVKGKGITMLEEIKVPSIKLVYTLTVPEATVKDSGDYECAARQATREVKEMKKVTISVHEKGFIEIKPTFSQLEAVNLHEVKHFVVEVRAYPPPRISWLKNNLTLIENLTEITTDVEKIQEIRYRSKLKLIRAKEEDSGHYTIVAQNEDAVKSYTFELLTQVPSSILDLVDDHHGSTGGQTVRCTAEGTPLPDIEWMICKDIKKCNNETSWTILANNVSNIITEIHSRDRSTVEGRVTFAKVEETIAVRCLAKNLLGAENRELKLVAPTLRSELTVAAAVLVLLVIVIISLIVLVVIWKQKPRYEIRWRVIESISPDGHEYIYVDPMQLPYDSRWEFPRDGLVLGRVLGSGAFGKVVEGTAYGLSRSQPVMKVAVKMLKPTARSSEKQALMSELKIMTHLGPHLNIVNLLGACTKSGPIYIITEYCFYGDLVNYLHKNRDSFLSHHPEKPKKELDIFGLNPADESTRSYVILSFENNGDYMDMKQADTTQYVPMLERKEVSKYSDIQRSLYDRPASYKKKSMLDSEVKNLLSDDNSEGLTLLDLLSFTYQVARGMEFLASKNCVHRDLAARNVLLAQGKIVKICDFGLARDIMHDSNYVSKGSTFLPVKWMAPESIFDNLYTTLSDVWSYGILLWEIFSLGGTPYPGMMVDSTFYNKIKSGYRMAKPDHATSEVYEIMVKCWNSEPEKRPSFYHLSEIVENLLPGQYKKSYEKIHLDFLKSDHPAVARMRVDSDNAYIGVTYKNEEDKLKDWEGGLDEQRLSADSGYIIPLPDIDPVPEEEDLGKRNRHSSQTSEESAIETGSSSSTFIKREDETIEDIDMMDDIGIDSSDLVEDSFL

[16] = system: Mus musculus; assay: Effect on APP processing pathway in wildtype mouse assessed as PEN2 protein signal intensity in cortex at 1200 ppm administered as rodent starting from 1.5 months and measured after 7 months (reference value: 47.716 to 128.950 %); type: functional; conditions: route po, time 5.5 months, 4015 h
[17] = Effect on Cx3cr1 gene expression in wild type mouse thalamus at 1200 ppm administered as rodent chow starting from 1.5 months and measured after 7 months by RNA-Seq analysis (reference value: 10.263 to 12.137 RPKM); type: functional; conditions: route po, time 5.5 months, 4015 h
[18] = target: Epidermal growth factor receptor (Homo sapiens, UniProt P00533); assay: Inhibition of EGFR (unknown origin)
Chain of Epidermal growth factor receptor (P00533 whole entry): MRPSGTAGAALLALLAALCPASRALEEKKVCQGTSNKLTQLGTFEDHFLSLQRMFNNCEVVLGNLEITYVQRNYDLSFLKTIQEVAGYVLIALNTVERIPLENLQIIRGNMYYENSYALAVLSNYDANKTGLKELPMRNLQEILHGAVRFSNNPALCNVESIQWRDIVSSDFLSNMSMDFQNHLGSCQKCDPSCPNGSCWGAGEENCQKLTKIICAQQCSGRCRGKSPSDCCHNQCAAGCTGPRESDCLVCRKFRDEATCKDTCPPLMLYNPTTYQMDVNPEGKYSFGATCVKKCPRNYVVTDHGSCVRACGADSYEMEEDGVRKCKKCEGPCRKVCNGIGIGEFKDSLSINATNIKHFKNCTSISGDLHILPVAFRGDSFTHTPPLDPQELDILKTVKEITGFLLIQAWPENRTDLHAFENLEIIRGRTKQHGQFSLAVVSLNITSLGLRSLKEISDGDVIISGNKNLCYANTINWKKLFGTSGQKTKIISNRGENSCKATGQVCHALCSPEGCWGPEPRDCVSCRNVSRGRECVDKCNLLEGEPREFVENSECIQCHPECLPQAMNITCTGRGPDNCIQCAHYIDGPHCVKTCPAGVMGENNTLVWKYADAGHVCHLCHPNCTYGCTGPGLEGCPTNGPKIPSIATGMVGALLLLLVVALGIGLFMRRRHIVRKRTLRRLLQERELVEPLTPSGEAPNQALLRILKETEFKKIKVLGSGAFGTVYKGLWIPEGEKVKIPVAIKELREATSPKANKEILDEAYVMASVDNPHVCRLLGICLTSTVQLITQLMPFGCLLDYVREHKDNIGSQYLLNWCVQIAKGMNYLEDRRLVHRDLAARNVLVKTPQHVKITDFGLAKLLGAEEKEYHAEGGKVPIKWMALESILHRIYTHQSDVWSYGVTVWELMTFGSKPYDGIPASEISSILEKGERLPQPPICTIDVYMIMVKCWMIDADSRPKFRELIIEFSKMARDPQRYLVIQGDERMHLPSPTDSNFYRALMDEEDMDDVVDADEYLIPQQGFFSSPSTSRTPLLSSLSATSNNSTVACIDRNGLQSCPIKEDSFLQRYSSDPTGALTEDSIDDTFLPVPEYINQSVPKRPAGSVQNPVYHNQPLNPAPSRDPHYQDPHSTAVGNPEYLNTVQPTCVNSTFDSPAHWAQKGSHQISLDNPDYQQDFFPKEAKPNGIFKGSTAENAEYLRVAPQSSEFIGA

[19] = Effect on Ctsd gene expression in 5XFAD mouse cortex at 1200 ppm administered as rodent chow starting from 1.5 months and measured after 7 months by RNA-Seq analysis (reference value: 202.122 to 327.906 RPKM); type: functional; conditions: route po, time 5.5 months, 4015 h
[20] = target: Rho-associated protein kinase 2 (Homo sapiens, UniProt O75116); assay: Inhibition of ROCK2 (unknown origin)
Chain of Rho-associated protein kinase 2 (O75116 whole entry): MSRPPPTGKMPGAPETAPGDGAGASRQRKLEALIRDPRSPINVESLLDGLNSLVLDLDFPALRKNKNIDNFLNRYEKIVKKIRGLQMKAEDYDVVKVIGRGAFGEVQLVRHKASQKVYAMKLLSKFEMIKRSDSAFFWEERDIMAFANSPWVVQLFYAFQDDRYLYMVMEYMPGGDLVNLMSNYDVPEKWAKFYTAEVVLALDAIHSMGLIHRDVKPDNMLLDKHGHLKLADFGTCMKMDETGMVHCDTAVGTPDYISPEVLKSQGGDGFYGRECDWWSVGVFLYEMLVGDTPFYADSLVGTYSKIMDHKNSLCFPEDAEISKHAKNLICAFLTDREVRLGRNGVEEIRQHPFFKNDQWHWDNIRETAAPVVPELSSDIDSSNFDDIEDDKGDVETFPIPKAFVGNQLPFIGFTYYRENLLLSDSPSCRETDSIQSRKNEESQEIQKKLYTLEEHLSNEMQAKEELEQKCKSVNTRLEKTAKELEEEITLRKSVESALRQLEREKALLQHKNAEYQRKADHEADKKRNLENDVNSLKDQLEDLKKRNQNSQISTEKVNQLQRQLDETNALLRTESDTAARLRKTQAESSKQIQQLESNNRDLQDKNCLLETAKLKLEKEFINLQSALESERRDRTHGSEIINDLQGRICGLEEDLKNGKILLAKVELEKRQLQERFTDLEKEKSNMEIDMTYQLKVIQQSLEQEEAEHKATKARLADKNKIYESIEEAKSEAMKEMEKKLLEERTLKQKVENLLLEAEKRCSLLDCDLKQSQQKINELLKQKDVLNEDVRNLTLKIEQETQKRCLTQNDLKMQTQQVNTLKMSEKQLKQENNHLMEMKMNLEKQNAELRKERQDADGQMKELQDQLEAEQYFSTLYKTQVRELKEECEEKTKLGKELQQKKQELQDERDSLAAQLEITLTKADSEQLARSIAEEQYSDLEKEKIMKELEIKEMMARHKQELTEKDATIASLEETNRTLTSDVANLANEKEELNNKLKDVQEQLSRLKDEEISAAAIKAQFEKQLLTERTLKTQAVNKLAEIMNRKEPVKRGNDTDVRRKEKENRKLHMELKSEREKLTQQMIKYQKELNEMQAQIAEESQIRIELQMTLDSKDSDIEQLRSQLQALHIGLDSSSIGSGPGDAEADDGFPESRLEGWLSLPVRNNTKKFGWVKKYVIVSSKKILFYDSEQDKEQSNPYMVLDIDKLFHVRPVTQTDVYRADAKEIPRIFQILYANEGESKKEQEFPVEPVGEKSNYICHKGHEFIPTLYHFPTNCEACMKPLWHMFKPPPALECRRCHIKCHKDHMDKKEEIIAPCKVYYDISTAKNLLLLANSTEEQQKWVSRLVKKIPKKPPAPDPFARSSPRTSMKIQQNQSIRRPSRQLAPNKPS

[21] = Effect on ccl6 gene expression in 5XFAD mouse cortex at 1200 ppm administered as rodent chow starting from 1.5 months and measured after 7 months by RNA-Seq analysis (reference value: 4.103 to 8.161 RPKM); type: functional; conditions: route po, time 5.5 months, 4015 h
[22] = target: Cyclin-dependent kinase 5/CDK5 activator 1 (Homo sapiens, UniProt Q00535); assay: Inhibition of CDK5_p25 (unknown origin); type: protein-complex assay
Chain of Cyclin-dependent kinase 5/CDK5 activator 1 (Q00535 whole entry): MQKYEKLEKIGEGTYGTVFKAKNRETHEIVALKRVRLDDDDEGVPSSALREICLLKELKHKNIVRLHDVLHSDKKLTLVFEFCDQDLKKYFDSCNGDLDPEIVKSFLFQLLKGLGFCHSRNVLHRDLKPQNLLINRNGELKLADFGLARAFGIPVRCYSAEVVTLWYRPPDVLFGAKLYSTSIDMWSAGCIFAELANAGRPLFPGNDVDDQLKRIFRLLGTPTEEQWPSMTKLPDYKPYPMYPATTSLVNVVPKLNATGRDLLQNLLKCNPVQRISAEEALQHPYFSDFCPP
Chain of Cyclin-dependent kinase 5/CDK5 activator 1 (Q15078 whole entry, further chain): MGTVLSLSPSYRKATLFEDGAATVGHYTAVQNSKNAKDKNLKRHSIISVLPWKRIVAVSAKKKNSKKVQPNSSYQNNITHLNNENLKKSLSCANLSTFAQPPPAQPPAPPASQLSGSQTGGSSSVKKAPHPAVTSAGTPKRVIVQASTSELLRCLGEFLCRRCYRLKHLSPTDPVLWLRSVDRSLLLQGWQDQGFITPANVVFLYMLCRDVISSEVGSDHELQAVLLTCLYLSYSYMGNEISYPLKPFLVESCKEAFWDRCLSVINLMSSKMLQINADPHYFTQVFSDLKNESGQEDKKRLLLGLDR

[23] = Volume of distribution at steady state in dog at 1.00 mg/kg, iv administered as single dose; type: ADME, organism-based, Canis lupus familiaris; conditions: in vivo, read-out: Vdss

For `FC(F)(F)c1ccc(CNc2ccc(Cc3c[nH]c4ncc(Cl)cc34)cn2)cn1` [PEXIDARTINIB], the inhibition [1] was “Active” and the concentration at 2555 h [2] was 5.6 µM.
`COc1ncc(F)cc1CNc1ccc(Cc2c[nH]c3ncc(C)cc23)c(F)n1` [PLX-5622] gave a Flu intensity [3] of 4280.692 a.u, a half-life [4] of 15 h and an Activity [5] of 97. The Time [6] was 201.4 s, the IC50 [7] was over 1000 nM and the IC50 [8] was over 1000 nM. For the same compound, the Activity [9] was 0 RPKM, the Activity [10] was 0 RPKM and the IC50 [11] was over 1000 nM. It also gave an Activity [12] of 75.956%, an IC50 [13] of over 1000 nM and a Vd [14] of 1.6 L/kg. It also gave an IC50 [15] of over 1000 nM, an Activity [16] of 9.039% and an Activity [17] of 0.026 RPKM. For the same compound, the IC50 [18] was over 1000 nM, the Activity [19] was 106.638 RPKM and the IC50 [20] was over 1000 nM. For the same compound, the Activity [21] was 0.241 RPKM, the IC50 [22] was over 1000 nM and the Vd [23] was 2.3 L/kg.
